Assay results from article PMC2233905 (The Journal of General Physiology, 2004).

Columns and labels:
Kv4.2 = molecular target: T1, Kv4.2 (Homo sapiens, UniProt Q9NZV8); assay: Kv4.2 channels; type: cell-based; conditions: concentrations up to 10 μM, unpublished data
T1 sequence (Q9NZV8 1-630): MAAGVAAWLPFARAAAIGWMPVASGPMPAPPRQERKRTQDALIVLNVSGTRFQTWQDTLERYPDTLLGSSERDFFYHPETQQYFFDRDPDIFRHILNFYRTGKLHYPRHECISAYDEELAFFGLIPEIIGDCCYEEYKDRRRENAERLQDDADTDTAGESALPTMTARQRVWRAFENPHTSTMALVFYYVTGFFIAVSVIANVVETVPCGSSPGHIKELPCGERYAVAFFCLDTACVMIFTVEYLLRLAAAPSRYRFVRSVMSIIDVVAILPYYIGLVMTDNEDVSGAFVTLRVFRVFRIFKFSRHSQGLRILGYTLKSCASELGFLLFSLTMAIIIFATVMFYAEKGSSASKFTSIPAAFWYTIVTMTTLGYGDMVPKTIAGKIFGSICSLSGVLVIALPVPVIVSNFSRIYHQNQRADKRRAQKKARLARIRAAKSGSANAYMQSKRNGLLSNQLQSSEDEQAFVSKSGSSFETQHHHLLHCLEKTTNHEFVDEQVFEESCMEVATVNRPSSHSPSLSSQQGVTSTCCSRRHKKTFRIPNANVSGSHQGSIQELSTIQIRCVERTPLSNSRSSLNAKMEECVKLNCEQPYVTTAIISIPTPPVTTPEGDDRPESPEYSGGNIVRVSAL

[1] = test system: outward currents of ventricular cardiomyocytes; conditions: concentrations <10 μM; ref Berul and Morad, 1995; cited from earlier work
[2] = Ionization: pKa and calculated protonated fractions; type: physicochemical
In short: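 Fractions of unprotonated, monoprotonated and diprotonated test compound were calculated from its two pKa values at pH 6.4, 7.4 and 8.4. The diprotonated percentage was 100 × [H+]2 divided by the summed-species denominator. Protonated fractions in the pH 7.4 recording solution were predicted the same way.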

[3] = test system: Eag-like channels 2 (hELK2); conditions: ref Becchetti et al., 2002; cited from earlier work
hEag1 channels [4] = molecular target: T2, hEag1 channels (Homo sapiens, UniProt O95259); assay: Cell-attached patch recordings of hEag1 currents, drug in bath; type: cell-based; conditions: 140 mM external K+, 60 mV
T2 sequence (O95259 1-989): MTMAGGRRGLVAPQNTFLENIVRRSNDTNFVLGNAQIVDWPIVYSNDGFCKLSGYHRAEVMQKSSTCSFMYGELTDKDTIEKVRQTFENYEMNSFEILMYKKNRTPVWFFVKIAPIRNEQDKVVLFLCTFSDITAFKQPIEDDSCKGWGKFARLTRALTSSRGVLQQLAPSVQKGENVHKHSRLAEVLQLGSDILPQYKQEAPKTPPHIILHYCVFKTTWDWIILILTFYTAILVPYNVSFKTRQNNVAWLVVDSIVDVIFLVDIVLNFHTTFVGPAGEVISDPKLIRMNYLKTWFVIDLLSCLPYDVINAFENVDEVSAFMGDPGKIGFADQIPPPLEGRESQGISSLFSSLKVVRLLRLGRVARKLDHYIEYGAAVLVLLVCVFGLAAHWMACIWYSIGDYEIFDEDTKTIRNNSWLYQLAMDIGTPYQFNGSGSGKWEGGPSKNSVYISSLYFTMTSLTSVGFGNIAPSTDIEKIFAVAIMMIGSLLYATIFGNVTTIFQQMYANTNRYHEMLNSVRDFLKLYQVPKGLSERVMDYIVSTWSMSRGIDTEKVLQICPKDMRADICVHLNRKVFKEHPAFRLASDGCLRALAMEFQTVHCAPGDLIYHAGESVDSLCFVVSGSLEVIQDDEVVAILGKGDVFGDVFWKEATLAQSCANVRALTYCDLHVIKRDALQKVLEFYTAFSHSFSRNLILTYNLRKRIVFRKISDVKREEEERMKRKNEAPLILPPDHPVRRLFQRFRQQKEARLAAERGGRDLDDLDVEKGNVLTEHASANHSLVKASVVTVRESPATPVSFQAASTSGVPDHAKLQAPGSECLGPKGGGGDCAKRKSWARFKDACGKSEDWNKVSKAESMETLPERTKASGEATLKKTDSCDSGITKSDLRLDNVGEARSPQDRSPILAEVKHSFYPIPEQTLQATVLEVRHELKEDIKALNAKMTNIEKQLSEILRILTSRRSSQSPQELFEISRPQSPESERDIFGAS
In short: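 hEag1-expressing cells grown 24–72 h on poly-L-lysine-coated coverslips; cell-attached patches at room temperature. Bath held 140 mM K+; pipette held control external solution (160 NaCl, 2.5 KCl, 2 CaCl2, 1 MgCl2, 10 HEPES, pH 7.4) without glucose. 1-s steps to 60 mV from −70 mV were recorded before, during and after washout of bath-applied drug.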

[5] = ref Fischer et al., 1997, 1998; cited from earlier work
[6] = test system: IRK1 inward rectifier K^+ channels; conditions: concentrations up to 10 μM; ref Suessbrich et al., 1996; cited from earlier work
Kv1.1 = conditions: concentrations up to 10 μM; ref Suessbrich et al., 1996; cited from earlier work
breast cancer cells = conditions: ref Ouadid-Ahidouch et al., 2001; cited from earlier work
hEag1 channels [7] = molecular target: T2, hEag1 channels; assay: hEag1 channels expressed in Xenopus oocytes; type: cell-based

effect on current (Kv4.2): no significant effects
Diprotonated form, percentile contribution ([2]; pH 6.4, calculated): 13.6%
Monoprotonated form, percentile contribution ([2]; pH 6.4, calculated): 85.7%
Unprotonated form, percentile contribution ([2]; pH 6.4, calculated): 0.7%
Diprotonated form, percentile contribution ([2]; pH 7.4, calculated): 1.4%
Monoprotonated form, percentile contribution ([2]; pH 7.4, calculated): 91.3%
Unprotonated form, percentile contribution ([2]; pH 7.4, calculated): 7.3%
predicted protonated fraction ([2]; pH 7.4 recording solution): 93%
Diprotonated form, percentile contribution ([2]; pH 8.4, calculated): 0.1%
Monoprotonated form, percentile contribution ([2]; pH 8.4, calculated): 55.7%
Unprotonated form, percentile contribution ([2]; pH 8.4, calculated): 44.2%
block of channels in cell-attached patches by bath application (hEag1 channels [4]): blocked
IC50 (hEag1 channels [7]): ~1500 nM
SMILES: COc1ccc(CCN2CCC(Nc3nc4ccccc4n3Cc3ccc(F)cc3)CC2)cc1 [astemizole]
effect on currents [1]: no effects
sensitivity to astemizole [3]: not sensitive
pK a1 [5]: 5.6
pK a2 [5]: 8.5
effect on current [6]: no significant effects
effect on current (Kv1.1): no significant effects
effect on proliferation rate (breast cancer cells): significant reduction
